Screening data from PubChem BioAssay.
Gli-Sufu block = Gli-Sufu pathway antagonism; Sufu-KO-LIGHT fibroblasts, Gli luciferase reporter luminescence; inhibition, % at 5 µM; 340,000 compounds, 0.74% hits; AID 588413;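 active means inhibition above about 55%, limit read from the data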;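 further: 0% = DMSO-treated cells and 100% = wells with medium but no cells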
UPR CHOP act = activators of apoptotic arm of unfolded protein response (CHOP); CHO-CHOP luciferase reporter, UPR activation, luminescence; percent of tunicamycin response over DMSO baseline; activation, % at 10 µM; 330,000 compounds, 0.34% hits;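 active means at 10 µM dose, activation of 40% or more, normalized to positive control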;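 further: 100% = tunicamycin at 10 µg/mL and 0% = DMSO alone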
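assay system = CHO CHOP reporter cells | amount = 500 CHO-CHOP cells per well | buffer or medium = F12 with 10% FBS | incubation = 16-18 h cell attachment, then 6 h compound exposure, 37 °C | detection = luminescence read with Steady-Glo | read-out = percent activation relative to tunicamycin control | controls = tunicamycin high control, DMSO low control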
XBP1 UPR activ = activators of adaptive arm of unfolded protein response (XBP1); CHO-XBP1 luciferase reporter, IRE1-XBP1 UPR activation, luminescence; percent of tunicamycin response, DMSO as zero; activation, % at 20 µM; AID 463104; 330,000 compounds, 0.33% hits;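 active means versus positive control, 20 µM dose yields 30% or more activation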;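 further: 100% = tunicamycin at 10 µg/mL and 0% = DMSO only wells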
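assay system = CHO-XBP1 luciferase reporter cells | amount = 1000 cells/well | buffer or medium = F12 plus 10% FBS | compound dosing = single point, 20 µM final compound, 1% DMSO | incubation = 16-18 h cell attachment at 37 °C, then 6 h compound exposure | detection = Steady-Glo luminescence read | controls = tunicamycin 10 µg/mL and vehicle-only wells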
CHOP inh = CHOP inhibition in unfolded protein response | AID 2732 | CHO-K1 CHOP-promoter luciferase, tunicamycin-induced, 15-18 h | 220,000 compounds, 3.8% hits | inhibition, % at 10 µM;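 active means compounds that reduced the stress-induced luciferase reporter signal by more than about 70% of percent inhibition, limit read from the data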;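 further: 0% = tunicamycin plus vehicle and 100% = wells without tunicamycin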
Jurkat NFkB inh = lowers PMA/ionomycin-induced NF-kB signal in Jurkat cells; PMA/ionomycin-induced NF-kB luciferase reporter, luminescence; AID 435003; 330,000 compounds, 0.53% hits; inhibition, % at 4 µM; in the data active means inhibition above about 50%
697 NFkB inh = inhibitors of the PMA/ionomycin-induced NF-kB reporter in 697 B cells; 330,000 compounds, 0.33% hits; inhibition, % at 4 µM; 697 B-cell NF-kB luciferase reporter, 16 h; in the data active means inhibition above about 35%
697 NFkB conf = lowers PMA/ionomycin-induced NF-kB signal in 697 B cells; 697 B-cell NF-kB luciferase, 16 h; shares compounds with 697 NFkB inh; inhibition, % at 4 µM; 2,000 compounds, 35% hits; AID 449746; in the data active means inhibition mostly above about 28%, no sharp cut-off; inactive means mostly below about 22%
Starred values were filed as active, the others as inactive; i = inactive; . = not tested or not shown. An excerpt weighted towards active compounds, which were near 3.9% of everything screened.

SMILES | Gli-Sufu block | UPR CHOP act | XBP1 UPR activ | CHOP inh | Jurkat NFkB inh | 697 NFkB inh | 697 NFkB conf
Nc1nonc1-n1nnc(C(=O)N/N=C/c2ccco2)c1CSc1ccccc1 | 16.8 | -1.5 | -0.5 | . | -10.2 | -23.6 | .
Cc1ccc2c(c1)COc1c3ccc(C(=O)NC(C)C)cc3nn1-2 | -39.2 | 4.6 | 3.9 | -38.9 | -120.4 | -320.4 | -313.4
C=CCn1c(CCn2c3ccccc3c3ccccc32)n[nH]c1=S | -3.7 | -0.8 | 0.4 | 21.0 | -7.4 | -35.8 | .
c1ccc(Cn2nc(-c3ccccc3)nc2-c2ccccc2)cc1 | -31.6 | 2.7 | 1.0 | 37.1 | -23.6 | -22.2 | .
Cc1ccc(-n2nc3c(=O)n(CCCC(=O)NCc4ccc(F)cc4)nc(C)c3c2C)cc1 | 1.8 | 1.4 | -0.5 | . | 20.6 | 39.1* | 5.0
CN(CC(=O)N(C)CC(=O)Nc1c(Cl)cccc1Cl)Cc1ccccc1F | 6.9 | 1.4 | -1.9 | . | -11.7 | -15.0 | .
Cc1ccc(C(=O)NC(=S)Nc2ccc(NC(=O)c3cccc(Cl)c3)cc2)cc1 | -48.5 | 4.4 | 6.2 | 45.0 | -25.6 | -304.6 | 13.3
O=C(CCCN1C(=O)/C(=C/c2ccccc2Cl)SC1=S)NNC(=O)c1ccccc1Cl | 30.5 | -6.2 | -4.3 | 95.2* | 12.7 | 69.0* | 65.0*
CC(=O)Oc1c(S(=O)(=O)c2ccc(C)cc2)c(C)nn1C(C)(C)C | -9.5 | 0.6 | -1.5 | 49.8 | -15.9 | -40.9 | .
CCN1C(=O)c2cccc3c(S(=O)(=O)Nc4ccccn4)ccc1c23 | 34.2 | 0.0 | 0.9 | 10.4 | 3.5 | 58.3* | 54.4*
CC(=O)CSc1nnc2c3ccccc3nc(C(C)(C)C)n12 | 3.9 | -1.4 | -0.8 | 15.8 | -14.7 | -10.4 | .
CC(C)NS(=O)(=O)c1ccc(Oc2ncc(C(F)(F)F)cc2Cl)cc1 | 3.1 | 6.4 | -1.9 | 37.8 | 8.5 | 2.2 | .
COc1cccc(CNC(=O)N2CCN(c3ccccc3)CC2)c1 | -5.4 | -0.6 | 1.0 | . | 7.1 | 23.3 | .
Cc1oc(-c2ccccc2Cl)nc1CSCC(=O)N1CCCC1 | 12.0 | -0.4 | 1.2 | . | -32.2 | i | i
Cc1ccc2c(c1)COc1c3ccc(C(=O)N[C@@H](C)CO)cc3nn1-2 | -28.5 | 1.0 | 2.1 | -38.1 | -120.5 | -289.7 | -270.9
CCn1cc(C(=O)O)c(=O)c2cnc(N3CCN(C(=S)NC(=O)c4ccc(Br)cc4)CC3)nc21 | -4.2 | -0.4 | -2.1 | 16.9 | 9.3 | 83.6* | 26.4*
Cc1cc(NC(=O)CCCN2C(=O)/C(=C/c3ccccc3Cl)SC2=S)no1 | 9.0 | -3.2 | -5.8 | . | 18.3 | 59.8* | 68.0*
COc1cc(/C=N/Nc2nc(Nc3ccccc3)nc(N3CCOCC3)n2)ccc1OC(=O)c1ccco1 | 20.1 | 8.9 | 8.4 | -30.5 | -45.3 | 48.9* | 38.7*
COc1ccc(/C=C2\SC(=S)N(CCCC(=O)NNC(=O)c3ccccc3O)C2=O)cc1 | 25.5 | -8.3 | -10.1 | 105.9* | 4.0 | 73.5* | 68.5*
Clc1ccc(-n2nnnc2-c2cnc(-c3ccncc3)nc2-c2cccs2)cc1 | 11.4 | 0.4 | -0.9 | 21.5 | 9.6 | -4.6 | .
COc1cc(C)c(C(=O)CSc2nnc(CNC(=O)c3ccco3)n2C)cc1C | -14.2 | -0.2 | 4.2 | . | -3.4 | -18.3 | .
CCn1cc(C(=O)O)c(=O)c2cc(F)c(N3CCN(C(=S)NC(=O)c4ccc(Br)cc4)CC3)cc21 | 3.7 | -2.5 | 4.9 | 73.2* | -21.1 | 38.2* | 11.2
Cc1nn(-c2ccc(N3CCCCC3)nn2)c(C)c1CCC(=O)Nc1ccccc1F | -29.8 | 6.0 | -0.9 | . | -37.5 | 51.4* | 47.8*
C#CCOc1ccc(C2C(C#N)=C(N)Oc3cc(O)ccc32)cc1 (stereo not drawn) | 16.5 | 0.1 | 0.2 | . | 2.0 | 13.6 | .
O=C(COc1ccc2c(c1)oc(=O)c1ccccc12)NCC1CCC(C(=O)O)CC1 (stereo not drawn) | 6.7 | -0.2 | -0.8 | . | -9.9 | 17.8 | .
SMILES | Gli-Sufu block | UPR CHOP act | XBP1 UPR activ | CHOP inh | Jurkat NFkB inh | 697 NFkB inh | 697 NFkB conf
Fc1ccc(-c2noc(-c3ccc4c(c3)CCO4)n2)cc1 | -43.2 | -1.5 | -7.4 | 21.1 | -132.0 | -308.1 | -268.1
Cc1ccc2c(c1)cc(C(=O)NCc1ccccc1)n2C | 4.5 | 1.5 | -2.9 | . | -49.4 | i | i
Nc1ccc(S(=O)(=O)N2CCc3ccccc32)cc1 | -10.1 | -0.4 | -3.1 | . | 3.7 | 3.9 | .
CC(C)(C)S(=O)(=O)N1Cc2ccc(CO)cc2[C@@H]1CCO | -2.7 | . | . | . | . | . | .
CC1CCN(CCCNC(=O)CCNC(=O)Cn2cnc3ccccc3c2=O)CC1 | -5.0 | -1.5 | -1.6 | . | -18.4 | -3.4 | .
Cc1cccc2c1cnn2C(=O)CCC(=O)N1CCC(C)CC1 | -13.8 | -0.4 | -0.6 | . | 15.3 | 0.9 | .
O=C(NCC(c1ccco1)N1CCc2ccccc2C1)C(=O)Nc1cc(F)ccc1F (stereo not drawn) | -0.5 | 0.1 | 1.2 | . | 8.3 | 9.8 | .
Nc1nc(SCC(=O)Nc2ccc(Oc3ccccc3)cc2)n[nH]1 | 3.3 | 2.4 | 3.6 | 25.5 | 4.6 | 0.0 | .
O=C(Nc1ccc(Cl)c(Cl)c1)Nc1ccccc1C(=O)O | -39.9 | 1.2 | -2.2 | -17.6 | -135.5 | i | i
O=C(N/N=C/c1ccc(Cl)cc1Cl)c1ccc(-n2cnnn2)cc1 | 11.5 | 2.9 | 1.5 | . | 4.8 | 38.7* | 35.2*
COc1ccc(-c2nn(-c3ccccc3)cc2/C=C(\C#N)C(N)=O)cc1[N+](=O)[O-] | 8.7 | -1.4 | -1.7 | -127.1 | -20.5 | 37.8* | 8.9
Cc1[nH]c(=O)c(C#N)c(C)c1CCC(=O)Nc1cc(S(C)(=O)=O)ccc1Cl | 9.2 | -2.3 | -3.9 | . | -10.2 | 8.1 | .
O=C(/C=C/c1ccc([N+](=O)[O-])cc1)NCc1ccccn1 | -12.3 | 1.2 | -2.8 | -13.0 | -2.6 | -1.1 | .
Clc1ccc(OCc2cc(-c3ccccc3)no2)c(Cl)c1 | -95.9 | -2.1 | -4.9 | 3.0 | -123.0 | -466.4 | -353.1
CCOc1cc(/C=C2\N=C(SC(C)C(N)=O)N(c3ccc(OC(F)F)cc3)C2=O)ccc1O (stereo not drawn) | -3.4 | 3.9 | -0.2 | . | -0.4 | 41.4* | 18.1
COc1ccc(CC(=O)Nc2cccc(-c3nnc(-c4ccco4)o3)c2)cc1 | -21.3 | -0.2 | 0.9 | 59.2 | -23.6 | -59.4 | .
CCOc1ccc(-n2c(SCC(=O)Nc3ccc4c(c3)OCCO4)nc3c(c2=O)SCC3)cc1 | 7.8 | -0.3 | -1.9 | 35.6 | -15.7 | 37.8* | 32.3*
Cc1[nH]c2ccccc2c1/C=N/Nc1nc(Nc2ccccc2)nc(N2CCOCC2)n1 | 12.1 | 15.1 | 9.6 | -78.9 | 49.5 | 48.7* | 54.8*
